TRPC4 PAM = TRPC4 (mouse) allosteric potentiation. Q9QUQ5. HEK293 TRPC4beta/mu-opioid, DAMGO EC20, Fluo-4 Ca2+ flux; hits give high values. B-score at 10 µM. actives 0.42% (n = 310,000);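 active = B-score of calcium response area above 5 SD of library B-scores, with initial fluorescence ratio within 5 SD of library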;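 also: B-score of integrated fluorescence ratio over time as area under calcium response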
TRPC6 inh = mouse TRPC6 channel inhibition; Q61143; HEK293-TRPC6, membrane potential dye, ACh-evoked depolarization; hits give low values; B-score at 10 µM; actives 1.1% (n = 310,000); AID 2553;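 active = B-score under library mean minus 3 SD, initial fluorescence not abnormally high, positive integrated signal ratio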;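 also: B-score derived from integrated fluorescence ratio over the kinetic read; more negative B-score means stronger inhibition of depolarization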
Target sequence (Q61143 whole entry, looked up): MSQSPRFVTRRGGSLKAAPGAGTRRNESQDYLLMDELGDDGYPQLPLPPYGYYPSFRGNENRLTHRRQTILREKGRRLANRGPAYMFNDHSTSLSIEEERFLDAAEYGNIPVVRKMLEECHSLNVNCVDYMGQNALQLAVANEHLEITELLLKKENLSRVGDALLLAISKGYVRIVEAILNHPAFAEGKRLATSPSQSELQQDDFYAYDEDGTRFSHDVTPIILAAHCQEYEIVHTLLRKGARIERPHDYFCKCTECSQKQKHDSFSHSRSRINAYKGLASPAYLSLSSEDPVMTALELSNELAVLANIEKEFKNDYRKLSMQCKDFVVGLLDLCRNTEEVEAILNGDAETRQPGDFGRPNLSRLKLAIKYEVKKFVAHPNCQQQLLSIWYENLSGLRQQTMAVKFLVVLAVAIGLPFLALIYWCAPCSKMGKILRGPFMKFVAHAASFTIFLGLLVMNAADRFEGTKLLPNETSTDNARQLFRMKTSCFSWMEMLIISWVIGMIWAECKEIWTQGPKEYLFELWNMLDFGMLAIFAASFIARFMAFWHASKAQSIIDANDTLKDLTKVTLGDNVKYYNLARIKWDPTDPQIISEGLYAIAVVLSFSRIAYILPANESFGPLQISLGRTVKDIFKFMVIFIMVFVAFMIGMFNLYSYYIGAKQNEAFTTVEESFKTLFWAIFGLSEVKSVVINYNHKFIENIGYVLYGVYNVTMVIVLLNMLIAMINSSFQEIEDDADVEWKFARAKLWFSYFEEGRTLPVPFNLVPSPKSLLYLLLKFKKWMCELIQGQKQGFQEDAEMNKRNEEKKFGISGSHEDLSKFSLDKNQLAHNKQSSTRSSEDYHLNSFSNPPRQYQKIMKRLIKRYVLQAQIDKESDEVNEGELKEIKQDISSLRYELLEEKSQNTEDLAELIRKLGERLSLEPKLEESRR
TRPC4 agonist = opens the mouse TRPC4 cation channel; AID 2237; Q9QUQ5; actives 0.49% (n = 310,000); HEK293 TRPC4beta/mu-opioid, Fluo4 calcium fluorescence; hits give high values; B-score at 10 µM;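 active = B-score above 5 SD of library B-scores, and initial fluorescence ratio not above library mean plus 5 SD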;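 also: positive B-score marks a calcium rise read as TRPC4 activation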
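Assay system – TRPC4beta and mu-opioid receptor HEK293 stable cells · Measured by – Fluo4 fluorescence, kinetic · Schedule – dye loading 45 min room temperature, 110 s kinetic read · Read-out – B-scored integrated calcium fluorescence ratio · Controls – buffer and maximal DAMGO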
TRPC4 block = TRPC4 (mouse) channel inhibition | HEK293 TRPC4beta/mu-opioid, DAMGO-evoked Fluo4 calcium flux; hits give low values | B-score at 10 µM | Q9QUQ5 | actives 0.39% (n = 300,000);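 active = B-score over 3 SD under the library average, no early fluorescence shift, positive overall ratio signal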
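Assay system: HEK293 cells with stable TRPC4beta plus mu-opioid receptor expression. Dosing: single dose. Measured by: Fluo4 Ca2+ flux fluorescence. Also added: DAMGO in two steps, submaximal then maximal. Read-out: B score from integrated Fluo4 fluorescence ratio.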
TRPC6 activator = activates the mouse TRPC6 cation channel. HEK293-TRPC6 membrane potential dye fluorescence; hits give high values. B-score at 10 µM. actives 0.13% (n = 310,000). AID 2550;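 active = B-score of the integrated fluorescence ratio above library mean plus 3 SD, and starting fluorescence ratio within library mean plus 5 SD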;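 also: higher score means more depolarization so channel activation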
* hit, by the source's call; i = inactive. Hits are enriched below; roughly 2.3% of the tested compounds scored in any of these assays.

SMILES	TRPC4 PAM	TRPC6 inh	TRPC4 agonist	TRPC4 block	TRPC6 activator
Cc1ccc(S(=O)(=O)N(C)c2ccc3c(ncn3C)c2[N+](=O)[O-])cc1	i	i	i	i	i
Cc1ccc(OCC(=O)N/N=C\c2cccn2C)c([N+](=O)[O-])c1	i	i	i	i	i
O=C(CNC(=O)c1ccc(Cl)cc1Cl)OCc1nnc(-c2ccccc2)o1	i	i	i	i	i
CCn1c(Sc2ccc([N+](=O)[O-])cn2)nnc1-c1ccco1	i	i	i	i	i
CCCCn1c(=O)[nH]c(=O)c2c1nc(Cn1ncc(Cl)c(Cl)c1=O)n2CCC	i	i	i	i	i
CN1CCN(NS(=O)(=O)c2ccc(Cl)cc2)CC1	i	i	i	i	i
CN1CCN(C(=O)c2cccn(Cc3c(Cl)cccc3Cl)c2=O)CC1	i	i	184*	i	i
O=C1C=C(O)CC(c2ccc(Cl)c(Cl)c2)C1 (centres undefined)	11*	i	i	i	i
CSc1ccccc1C(=O)NC1CCSc2ccccc21 (centres undefined)	i	i	i	i	i
O=C(NCC(c1ccco1)N1CCCCC1)c1ccc2c(c1)S(=O)(=O)c1ccccc1C2=O (centres undefined)	i	i	i	i	i
Cc1cc(OCC(=O)NCCCN2CCOCC2)c2c(C)c(C)c(=O)oc2c1	i	i	i	i	i
O=C(NC1CC1)C1CCN(C2CCN(C(=O)CSc3ccccc3)CC2)CC1	i	i	i	i	i
CC(=O)N1N=C(c2c(-c3ccccc3)c3cc(C)ccc3[nH]c2=O)CC1c1ccco1 (centres undefined)	24*	i	i	i	i
Cc1nc2ccccc2n1CC(O)COc1ccc(Br)cc1 (centres undefined)	i	i	i	i	i
COc1ccc(C(CNc2ncnc3sc(C)c(C)c23)N(C)C)cc1 (centres undefined)	i	i	236*	i	i
Cc1cc(Nc2ccc3c(c2)OCCO3)c2ccccc2n1	i	i	i	i	i
CN(C(=O)CSc1nc(-c2ccc(C(C)(C)C)cc2)c(C#N)c(=O)[nH]1)C1CCCCC1	i	i	i	-6*	i
CSc1ncc(Cl)c(C(=O)Nc2ccccc2Br)n1	i	i	i	i	i
Cc1ccccc1CC(=O)NC1CCCc2ccccc21 (centres undefined)	i	i	i	i	i
CN1CCN(CC(=O)Nc2c(C(=O)c3ccccc3)oc3ccccc23)CC1	i	i	i	i	i
Cc1cc(C)nc(NNS(=O)(=O)c2ccc(F)c(Cl)c2)n1	17*	i	i	i	i
CC(C)CCNC(=O)CCCCn1c(=O)[nH]c2ccsc2c1=O	i	i	i	i	i
CCn1nc([N+](=O)[O-])c(C(C#N)c2nc3ccccc3n2C)c(Cl)c1=O (centres undefined)	i	i	i	i	i
Cc1ccc(S(=O)(=O)NCc2ccc(C(=O)N3CCN(c4ccc([N+](=O)[O-])cc4)CC3)cc2)cc1	i	i	i	i	i
CCc1cc(C(=O)NCCN(C)C)cs1	i	i	78*	i	i
SMILES	TRPC4 PAM	TRPC6 inh	TRPC4 agonist	TRPC4 block	TRPC6 activator
CCOc1ccc(S(=O)(=O)N2CCOCC2)cc1NC(=O)CSCc1c(C)noc1C	10*	i	i	i	i
CCC(C)(C)n1nnnc1C(c1cccnc1)N1CCC(Cc2ccccc2)CC1 (centres undefined)	i	i	i	-6*	i
c1ccc2nc3ccccc3nc2c1	i	i	i	i	i
CCN(CC)CCCNC(=O)c1cc2c(-c3cccc(OC)c3)nn(C)c2s1	13*	i	79*	i	i
COc1ccc(CNCc2cc(C)c(OC)cc2C)c(OC)c1	i	i	i	-5*	i
Cc1ccc2nc(C)c(Cl)c(=O)n2c1	i	i	i	i	i
COc1ccccc1C(=O)NNC(=S)NC(=O)c1sc2ccccc2c1Cl	i	i	48*	-8*	i

High-throughput results: PubChem, Johns Hopkins Ion Channel Center
